# Molecular target: Albumin (Homo sapiens, UniProt P02768)
# Experiment: Binding affinity to human serum albumin at 100 uM by analytical ultracentrifugation analysis relative to liraglutide
# Assay type: ADME
# Settings: isolated protein; call rule not given here
# Procedure, shortened: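 Sedimentation-velocity analytical ultracentrifugation of 100 μM analogue with 10 μM purified monomeric HSA in PBS, pH 7.4, at 20 °C and 40 000 rpm, read at 250 nm. Free fraction Φ = c_free/(c_tot − c_HSA). Three experiments were averaged, with SD.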
# Sequence of Albumin (P02768 whole entry): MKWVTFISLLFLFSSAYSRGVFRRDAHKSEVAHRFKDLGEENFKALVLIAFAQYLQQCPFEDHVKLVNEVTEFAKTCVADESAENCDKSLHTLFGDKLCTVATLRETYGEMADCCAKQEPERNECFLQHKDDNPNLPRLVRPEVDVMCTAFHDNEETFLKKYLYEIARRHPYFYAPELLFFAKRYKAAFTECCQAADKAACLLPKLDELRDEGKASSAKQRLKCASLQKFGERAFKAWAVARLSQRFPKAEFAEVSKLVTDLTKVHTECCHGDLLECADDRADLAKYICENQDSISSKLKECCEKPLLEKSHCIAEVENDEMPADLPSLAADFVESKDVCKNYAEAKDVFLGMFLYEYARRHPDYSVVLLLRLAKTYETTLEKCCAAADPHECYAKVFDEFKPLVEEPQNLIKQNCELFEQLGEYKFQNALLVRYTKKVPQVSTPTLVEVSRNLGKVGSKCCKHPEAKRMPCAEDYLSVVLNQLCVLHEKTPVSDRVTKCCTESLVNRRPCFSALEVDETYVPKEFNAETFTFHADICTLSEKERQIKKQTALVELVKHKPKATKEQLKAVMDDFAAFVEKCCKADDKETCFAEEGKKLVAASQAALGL
compound,measurement,value
CC[C@H](C)[C@H](NC(=O)[C@H](Cc1ccccc1)NC(=O)[C@H](CCC(=O)O)NC(=O)[C@H](CCCCNC(=O)COCCOCCNC(=O)COCCOCCNC(=O)CC[C@H](NC(=O)CCCCCCCCCCCCCCCCC(=O)O)C(=O)O)NC(=O)[C@H](C)NC(=O)[C@H](C)NC(=O)[C@H](CCC(N)=O)NC(=O)CNC(=O)[C@H](CCC(=O)O)NC(=O)[C@H](CC(C)C)NC(=O)[C@H](Cc1ccc(O)cc1)NC(=O)[C@H](CO)NC(=O)[C@H](CO)NC(=O)[C@@H](NC(=O)[C@H](CC(=O)O)NC(=O)[C@H](CO)NC(=O)[C@@H](NC(=O)[C@H](Cc1ccccc1)NC(=O)[C@@H](NC(=O)CNC(=O)[C@H](CCC(=O)O)NC(=O)[C@H](C)NC(=O)[C@@H](N)Cc1c[nH]cn1)[C@@H](C)O)[C@@H](C)O)C(C)C)C(=O)N[C@@H](C)C(=O)N[C@@H](Cc1c[nH]c2ccccc12)C(=O)N[C@@H](CC(C)C)C(=O)N[C@H](C(=O)N[C@@H](CCCNC(=N)N)C(=O)NCC(=O)N[C@@H](CCCNC(=N)N)C(=O)NCC(=O)O)C(C)C,Activity,Not Active
